By IC50 is commonly meant the concentration that gives 50% inhibition. The term inhibition denotes the percentage by which the read-out fell short of the control.

The target in experiment [1] is T1, Rho-associated protein kinase 2 (Homo sapiens, UniProt O75116). As to the kind of experiment: Inhibition of ROCK2 (unknown origin) using C-terminus recombinant MBS (654-880 residues) as substrate incubated for 30 mins in presence of ATP by ELISA. The gist of the method: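 Compounds with significant single-point inhibition were run in full concentration–response in the ROCK II ELISA kit. Kinase step at 30 °C for 30 min, then wash. Anti-AF20 HRP antibody applied for 30 min at room temperature, followed by TMB colour development read at OD 450 nm. IC50 calculated by nonlinear regression of inhibition rates.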
For orientation: ELISA stands for enzyme-linked immunosorbent assay.
Target sequence in this assay (O75116 whole entry, the tested form may be a part): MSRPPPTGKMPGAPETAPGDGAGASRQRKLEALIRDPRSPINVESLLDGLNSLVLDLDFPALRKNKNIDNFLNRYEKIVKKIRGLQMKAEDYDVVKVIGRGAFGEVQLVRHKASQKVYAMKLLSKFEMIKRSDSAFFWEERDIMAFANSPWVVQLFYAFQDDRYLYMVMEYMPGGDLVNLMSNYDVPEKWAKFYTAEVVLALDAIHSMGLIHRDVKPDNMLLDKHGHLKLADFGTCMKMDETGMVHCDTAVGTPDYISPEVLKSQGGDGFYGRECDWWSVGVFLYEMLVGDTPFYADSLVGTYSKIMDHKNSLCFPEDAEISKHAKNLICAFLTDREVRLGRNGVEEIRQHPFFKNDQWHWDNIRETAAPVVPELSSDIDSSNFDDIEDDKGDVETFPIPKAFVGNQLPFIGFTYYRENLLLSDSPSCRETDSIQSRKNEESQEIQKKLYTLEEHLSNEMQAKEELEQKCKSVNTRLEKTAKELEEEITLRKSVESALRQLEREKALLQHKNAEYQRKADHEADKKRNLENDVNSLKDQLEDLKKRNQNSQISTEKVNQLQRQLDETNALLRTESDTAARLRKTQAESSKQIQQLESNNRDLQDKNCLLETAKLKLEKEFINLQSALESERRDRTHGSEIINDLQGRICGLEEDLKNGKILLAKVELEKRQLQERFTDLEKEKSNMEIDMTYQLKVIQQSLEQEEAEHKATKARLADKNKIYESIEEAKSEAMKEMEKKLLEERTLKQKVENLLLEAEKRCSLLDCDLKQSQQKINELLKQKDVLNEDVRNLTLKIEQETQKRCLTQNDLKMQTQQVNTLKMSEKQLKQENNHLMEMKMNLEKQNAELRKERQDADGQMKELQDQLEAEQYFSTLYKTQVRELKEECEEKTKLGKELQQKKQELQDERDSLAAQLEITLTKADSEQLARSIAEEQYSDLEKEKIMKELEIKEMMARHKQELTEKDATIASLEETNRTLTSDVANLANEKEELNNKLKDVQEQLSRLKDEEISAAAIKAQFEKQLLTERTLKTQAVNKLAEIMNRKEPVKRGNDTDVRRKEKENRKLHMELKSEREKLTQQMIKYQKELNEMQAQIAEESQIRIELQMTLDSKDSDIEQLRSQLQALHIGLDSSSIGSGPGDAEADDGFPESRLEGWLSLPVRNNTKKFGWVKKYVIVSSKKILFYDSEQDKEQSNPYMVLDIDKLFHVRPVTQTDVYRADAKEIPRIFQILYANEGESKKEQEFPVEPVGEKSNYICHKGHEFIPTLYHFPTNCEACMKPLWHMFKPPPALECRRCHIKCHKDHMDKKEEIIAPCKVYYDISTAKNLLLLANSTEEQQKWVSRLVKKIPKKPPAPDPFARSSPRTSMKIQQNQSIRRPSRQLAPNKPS

Experiment [2] addresses T1, Rho-associated protein kinase 2. As to the kind of experiment: Inhibition of ROCK2 (unknown origin) using C-terminus recombinant MBS (654-880 residues) as substrate at 10 uM incubated for 30 mins in presence of ATP by ELISA relative to control. In outline: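 ROCK II activity ELISA kit; compounds screened at 10 µM for percent inhibition. Kinase reaction incubated at 30 °C for 30 min, then washed. Horseradish peroxidase-conjugated anti-AF20 antibody added for 30 min at room temperature. TMB substrate developed and absorbance read at 450 nm. Inhibition rate derived from OD450.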
Target sequence in this assay (O75116 whole entry, looked up, the tested form may be a part): as the sequence (O75116 whole entry, the tested form may be a part) above

For the compound `CN(C)C(=O)Cc1sc(NC(=O)C2COc3ccccc3O2)nc1-c1ccncc1` (stereo not drawn), the IC50 in experiment [1] stood at 8.83 µM. The inhibition in experiment [2] came out at 56.9%.

Regarding `O=C(Nc1nc(-c2ccncc2)c(CN2CCOCC2)s1)c1cccnc1`, the inhibition in experiment [2] is 52.2%.

As to `CC(C)N(C)c1sc(NC(=O)c2ccncc2)nc1-c1ccncc1`, the inhibition in experiment [2] came to 32.1%.

On to `CN(C)Cc1sc(NC(=O)C2COc3ccccc3O2)nc1-c1cccnc1` (stereo not drawn), for which the IC50 in experiment [1] came out at 4.96 µM. Also, in experiment [2], the inhibition came to 58.1%.

For the compound `CN1CCN(c2sc(NC(=O)c3ccncc3)nc2-c2ccncc2)CC1`, the inhibition in experiment [2] is 34.3%.

In the case of `O=C(Nc1nc(-c2cccnc2)c(CN2CCCC2)s1)C1COc2ccccc2O1` (stereo not drawn), the inhibition in experiment [2] turned out to be 61.3%.

In the case of `O=C(Nc1nc(-c2cccnc2)c(CN2CCOCC2)s1)c1cccnc1`, the inhibition in experiment [2] came out at 41.1%.

For `CN(C)CCc1sc(NC(=O)C2COc3ccccc3O2)nc1-c1ccncc1` (stereo not drawn), in experiment [1], the IC50 was found to be 0.09 µM. The inhibition in experiment [2] worked out at 78.5%.

Take `O=C(Nc1nc(-c2ccncc2)c(CN2CCOCC2)s1)C1COc2ccccc2O1` (stereo not drawn): the inhibition in experiment [2] was found to be 87.4%.

Turning to `CN(C)Cc1sc(NC(=O)c2cccnc2)nc1-c1cccnc1`, the inhibition in experiment [2] came out at 33.9%.

For the compound `O=C(Nc1nc(-c2cccnc2)c(CN2CCOCC2)s1)c1ccncc1`, the inhibition in experiment [2] amounted to 51.1%.

As for `O=C(Nc1nc(-c2cccnc2)c(CN2CCCCC2)s1)c1cccnc1`, the inhibition in experiment [2] was found to be 28.5%.

`CN(C)C(=O)Cc1sc(NC(=O)c2ccncc2)nc1-c1ccncc1`: the inhibition in experiment [2] is 38.1%.

For the compound `O=C(Nc1nc(-c2ccncc2)c(CN2CCCCC2)s1)c1ccncc1`, in experiment [2], the inhibition worked out at 48.2%.

Turning to `CN1CCN(Cc2sc(NC(=O)c3cccnc3)nc2-c2cccnc2)CC1`, in experiment [2], the inhibition stood at 32.1%.

Turning to `O=C(Nc1nc(-c2ccncc2)cs1)C1COc2ccccc2O1` (stereo not drawn), the inhibition in experiment [2] amounted to 91.3%.

On to `O=C(Nc1nc(-c2ccncc2)c(CN2CCCC2)s1)c1ccncc1`, for which, in experiment [2], the inhibition is 47.6%.

For `CC(C)N(C)Cc1sc(NC(=O)c2cccnc2)nc1-c1cccnc1`, in experiment [2], the inhibition is 38.1%.

Turning to `O=C(Nc1nc(-c2cccnc2)c(CN2CCOCC2)s1)C1COc2ccccc2O1` (stereo not drawn), the IC50 in experiment [1] amounted to 1.73 µM. Further, in experiment [2], the inhibition was determined as 63.8%.

For the compound `CN(C)Cc1sc(NC(=O)c2ccncc2)nc1-c1cccnc1`, the inhibition in experiment [2] came out at 35.3%.

Consider `O=C(Nc1nc(-c2ccncc2)c(N2CCOCC2)s1)C1COc2ccccc2O1` (stereo not drawn), for which the IC50 in experiment [1] was 0.13 µM. Moreover, in experiment [2], the inhibition stood at 76.3%.

As to `O=C(Nc1nc(-c2ccncc2)c(CN2CCOCC2)s1)c1ccncc1`, the inhibition in experiment [2] is 58.1%.

Take `CN(C)CCc1sc(NC(=O)c2ccncc2)nc1-c1ccncc1`: the inhibition in experiment [2] amounted to 48.8%.

Values taken from ChEMBL document CHEMBL4725404, “Design, synthesis and biological evaluation of 4-aryl-5-aminoalkyl-thiazole-2-amines derivatives as ROCK II inhibitors” (Bioorg Med Chem, 2020).
